Screening data from PubChem BioAssay.
ABCB1 inh – inhibitors of human ABCB1 transporter, ABCG2 counter-screen. P08183. CCRF-Adr cells, JC-1 efflux, flow cytometry. inhibition, % at 6.6 µM. actives 0.067% (n = 190,000); in the data active = inhibition above about 40%;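 also: 0% = vehicle and 100% = reference inhibitor; higher value means more JC-1 retained so stronger ABCB1 efflux block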
WT yeast gro inh – growth inhibition of WT yeast, mitochondrial fusion screen; mitochondrial fusion phenotypic screen, WT strain; inhibition, % at 10 µM; actives 2.1% (n = 190,000); AID 1362; in the data active = inhibition above about 58%; tested in S. cerevisiae
MEKK2 mut-MEK5 – signal of MEK5 binding to mutant human MEKK2 PB1 domain. bead flow cytometry, Alexa488-MEK5 binding to MEKK2 mutant. actives 0.35% (n = 290,000). percent response, % at 10 µM; in the data active = percent response above about 24%, passing the limit was not always enough
MEKK3 PB1 HTS – raises or lowers MEK5 binding to the human MEKK3 PB1 domain. Q99759. bead-based flow cytometry, Alexa488-MEK5 binding to MEKK3; actives lie on both sides; 0 = blocked by unlabeled MEK5, 100 = vehicle. binding response (% of control), % at 10 µM. actives 1.4% (n = 290,000). AID 1529;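 active = binding response more than 3 SD above or below the average of its plate-row segment, actives on both sides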;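 also: Alexa488 bead fluorescence after subtracting the streptavidin-only scavenger bead signal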
ABCG2 block – human ABCG2 inhibition, ABCB1 as counter-screen; Q9UNQ0; IgMXP3 cells, JC-1 efflux, flow cytometry; inhibition, % at 6.6 µM; actives 0.1% (n = 190,000); AID 1325;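 active = inhibition above 80%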;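 also: 0% = DMSO and 100% = nicardipine control wells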
Target sequence (Q9UNQ0 whole entry, looked up): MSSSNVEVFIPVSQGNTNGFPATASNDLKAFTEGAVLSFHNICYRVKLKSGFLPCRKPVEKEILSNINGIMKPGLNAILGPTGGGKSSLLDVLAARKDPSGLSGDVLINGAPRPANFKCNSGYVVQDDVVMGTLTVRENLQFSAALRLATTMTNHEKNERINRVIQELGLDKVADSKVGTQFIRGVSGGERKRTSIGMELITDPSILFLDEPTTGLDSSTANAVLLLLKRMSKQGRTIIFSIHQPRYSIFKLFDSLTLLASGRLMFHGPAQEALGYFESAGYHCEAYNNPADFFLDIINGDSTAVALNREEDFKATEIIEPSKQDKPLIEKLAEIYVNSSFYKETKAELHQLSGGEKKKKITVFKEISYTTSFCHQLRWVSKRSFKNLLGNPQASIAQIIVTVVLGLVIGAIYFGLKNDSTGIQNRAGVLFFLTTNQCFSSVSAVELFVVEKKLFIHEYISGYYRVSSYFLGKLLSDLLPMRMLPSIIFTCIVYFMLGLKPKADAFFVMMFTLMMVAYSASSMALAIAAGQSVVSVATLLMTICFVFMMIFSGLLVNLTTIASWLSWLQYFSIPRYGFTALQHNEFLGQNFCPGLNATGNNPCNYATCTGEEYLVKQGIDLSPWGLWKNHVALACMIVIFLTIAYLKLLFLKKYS
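System: two drug-resistant human cell lines, ABCG2 and ABCB1; controls: nicardipine high and DMSO low controls; times: 10 min exposure at 25 °C with rotation, no wash; detection: flow cytometry of retained JC-1 fluorescence; read-out basis: percent efflux inhibition, scaled nicardipine 100% to DMSO 0%; doses: one concentration, 6.6 µM final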
MEKK2wt PB1 HTS – raises or lowers MEK5 binding to wildtype human MEKK2 PB1 domain. AID 1531. binding response (% of control), % at 10 µM. bead flow cytometry, Alexa488-MEK5 binding to MEKK2 WT; actives lie on both sides. actives 1.1% (n = 290,000); in the data active = binding response below about 67% or above about 130%
MEKK2wt confirm – raises or lowers MEK5 binding to wildtype human MEKK2, retest; binding response (% of control), % at 10 µM; actives 2.4% (n = 5,900); shares compounds with MEKK3 PB1 HTS; bead flow cytometry, Alexa488-MEK5 binding to MEKK2 WT; actives lie on both sides; in the data active = binding response below about 16% or above about 210%; inactive = in between
MEKK2mut confirm – signal of MEK5 binding to mutant human MEKK2, retest. shares compounds with MEKK3 PB1 HTS. bead flow cytometry, Alexa488-MEK5 binding to MEKK2 mutant. percent response, % at 10 µM. actives 2% (n = 5,900); in the data active = percent response mostly above about 71%, no sharp cut-off; inactive = mostly below about 38%;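 also: higher means compound restores mutant binding toward wildtype level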
MEKK3-MEK5 inh – MEKK3-MEK5 PB1 inhibition, single concentration confirmation; shares compounds with MEKK3 PB1 HTS; bead flow cytometry, Alexa488-MEK5 binding to MEKK3; hits give low values; binding response (% of control), % at 10 µM; actives 1.8% (n = 5,900);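 active = binding response below 72% of control, or above a set upper limit, though filed actives all read lower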;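 also: 100% = DMSO only wells and 0% = binding blocked by excess unlabeled MEK5; lower values mean stronger disruption of MEK5 binding to MEKK3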
* hit, by the source's call; · = no result given; + = active, no number; [ ] = remark or other dose. Most compounds without a hit are left out; they make up all but 3.5% or so of the library.

SMILES | ABCB1 inh | WT yeast gro inh | MEKK2 mut-MEK5 | MEKK3 PB1 HTS | ABCG2 block | MEKK2wt PB1 HTS | MEKK2wt confirm | MEKK2mut confirm | MEKK3-MEK5 inh
COc1ccc(CSc2n[nH]c(C)n2)cc1[N+](=O)[O-] | -0.1 | 11.5 | 4.0 | 130.0* | 3.0 | 106.0 | -3.0*[inhibitor] | -5.0 | 94.0
O=c1c(/C=C(\O)c2ccc(F)cc2)nc2ccccc2n1-c1ccccc1 | 10.1 | · | 1.0 | 83.0 | 11.4 | 45.0*[inhibitor] | 66.0 | -21.0 | 94.0
CC1=N/C(=C\c2ccc([N+](=O)[O-])cc2)C(=O)N1c1cc(Cl)ccc1C | 0.3 | 9.8 | -3.0 | 90.0 | 2.0 | 52.0*[inhibitor] | 81.0 | -17.0 | 95.0
Cc1cc(C(=O)Nn2c(C)nc3ccccc3c2=O)ccc1[N+](=O)[O-] | 0.3 | 12.5 | -2.0 | 93.0 | 0.7 | 94.0 | · | · | ·
O=C(Nc1c2c(nn1-c1cccc(Cl)c1)CS(=O)(=O)C2)c1ccc2c(c1)OCO2 | · | · | -5.0 | 91.0 | · | 91.0 | · | · | ·
O=C(Nc1ccccc1)C1=C(c2ccccc2)S(=O)(=O)CCS1(=O)=O | 1.7 | 9.4 | -19.0 | 6.0*[inhibitor] | 7.4 | 8.0*[inhibitor] | 103.0 | -4.0 | 101.0
COc1ccc2nc(N(CCN(C)C)C(=O)c3ccc(C(=O)c4ccccc4)cc3)sc2c1 | · | · | 24.0* | 108.0 | · | 146.0* | 148.0 | 18.0 | 102.0
O=C1Nc2cc(C(=O)NCCCN3CCOCC3)ccc2S/C1=C/c1ccccc1F | · | · | 3.0 | 105.0 | · | 115.0 | · | · | ·
Cc1ccccc1NC(=S)NCc1ccc2c(c1)cc(C)n2C | 1.2 | 11.7 | -2.0 | 74.0*[inhibitor] | 13.9 | 61.0*[inhibitor] | 109.0 | 7.0 | 105.0
Cc1nnsc1C(=O)NNS(=O)(=O)c1ccccc1 | 0.4 | 4.1 | 8.0 | 102.0 | 1.8 | 104.0 | · | · | ·
Cc1[nH]c2c(ccc3ccccc32)c1C1C(CCN)C1(C)C (stereo not drawn) | 0.3 | 35.3 | 37.0 | 107.0 | 1.3 | 208.0* | 166.0 | 41.0 | 108.0
CCOC(=O)c1ccc(NC(=S)NC2CCCC2)cc1 | 0.3 | 23.2 | -1.0 | 65.0*[inhibitor] | 8.3 | 95.0 | 99.0 | -2.0 | 99.0
CC1NC(=O)NC1CCCCCC(=O)NCCc1ccccc1 (stereo not drawn) | 0.3 | -11.0 | -21.0 | 1.0*[inhibitor] | 2.3 | -2.0*[inhibitor] | 111.0 | 3.0 | 104.0
Cn1cnnc1-c1cccc(NC(=O)c2cc(F)c(F)cc2Cl)c1 | 0.0 | -50.2 | 1.0 | 135.0* | 1.7 | 123.0 | 97.0 | -7.0 | 103.0
COc1ccc(-n2c(=S)[nH]c3cc(C(=O)Nc4ccccc4OC)ccc3c2=O)c(OC)c1 | · | · | -7.0 | 91.0 | · | 82.0 | · | · | ·
O=C(CN1CCCN(S(=O)(=O)c2ccc(Br)cc2)CC1)Nc1ccc2c(c1)OCO2 | 0.7 | 4.6 | -9.0 | 1.0*[inhibitor] | 2.7 | 0.0*[inhibitor] | 105.0 | -2.0 | 97.0
COC(=O)CCC(=O)OC1(C)C(=O)C2=CN(Cc3ccc4c(c3)OCO4)C(c3ccc(OC)cc3)=CC2=C(Br)C1=O (stereo not drawn) | · | · | 53.0* | 83.0 | · | · | 102.0 | 0.0 | 104.0
CCOC(=O)c1c(/N=C/c2cc(OC)cc([N+](=O)[O-])c2O)sc(C)c1C | 2.0 | 15.7 | 0.0 | 135.0* | 42.3 | 103.0 | 104.0 | 3.0 | 98.0
Cc1cc(C)c(NC(=O)CSc2nnnn2-c2cccnc2)c(C)c1 | · | · | 4.0 | 106.0 | · | 111.0 | · | · | ·
COC(=O)C1=C(C)Nc2c(c(=O)n(C)c(=O)n2C)C1c1ccc(Cl)cc1 (stereo not drawn) | 0.7 | -6.3 | -2.0 | 94.0 | 2.4 | 101.0 | · | · | ·
CN(C)S(=O)(=O)c1cccc(NC(=O)COC(=O)/C=C/c2ccco2)c1 | 0.2 | -15.6 | 10.0 | 105.0 | 46.2 | 109.0 | · | · | ·
COc1ccccc1-c1ccc(SCc2ccc([N+](=O)[O-])cc2)nn1 | 1.2 | 26.0 | 1.0 | 102.0 | 4.3 | 100.0 | · | · | ·
Cc1ccc(CNC(=O)Cn2ccc3ccccc3c2=O)o1 | 0.7 | -0.1 | -11.0 | 0.0*[inhibitor] | 3.8 | -3.0*[inhibitor] | 98.0 | 9.0 | 102.0
CC(C)Oc1cccc(C(=O)C2CCCN(Cc3cccn3-c3ccccn3)C2)c1 (stereo not drawn) | 0.0 | 5.9 | 35.0 | 107.0 | -1.4 | 174.0* | 115.0 | 7.0 | 106.0
Cc1ccccc1-c1nc(CN2CCC(C(=O)NCCCN3CC(C)CC(C)C3)CC2)c(C)o1 (stereo not drawn) | 0.6 | -12.8 | 18.0 | 107.0 | 3.5 | 142.0* | 127.0 | 18.0 | 102.0
SMILES | ABCB1 inh | WT yeast gro inh | MEKK2 mut-MEK5 | MEKK3 PB1 HTS | ABCG2 block | MEKK2wt PB1 HTS | MEKK2wt confirm | MEKK2mut confirm | MEKK3-MEK5 inh
CN(C)CCCN(C(=O)c1ccc2ccccc2c1)c1nc2cc3c(cc2s1)OCO3 | · | · | 24.0* | 106.0 | · | 142.0* | 140.0 | 19.0 | 104.0
CC(C)=CC(=O)N1CCCC(N2CCN(c3ccc(F)cc3)CC2)C1 (stereo not drawn) | · | · | 2.0 | 108.0 | · | 107.0 | · | · | ·
COCCC(=O)N1CCC(Oc2ccc(C(=O)NCCc3cnn(C)c3)cc2)CC1 | · | · | -9.0 | 96.0 | · | 101.0 | · | · | ·
Cc1cc(C(F)F)nn1CC(=O)NCc1ccccc1F | 0.1 | 11.7 | 3.0 | 141.0* | 0.1 | 107.0 | 104.0 | -3.0 | 103.0
CC1CN(C(=O)Cn2cc(SCC(=O)N3CCOCC3)c3ccccc32)CC(C)O1 (stereo not drawn) | · | · | -15.0 | 1.0*[inhibitor] | · | -2.0*[inhibitor] | 109.0 | 5.0 | 110.0
O=c1oc2ccccc2c(Nc2ccc3ncccc3c2)c1[N+](=O)[O-] | 0.8 | 9.0 | 1.0 | 147.0* | 14.8 | 109.0 | 97.0 | -3.0 | 99.0
CCOc1ccc2ccccc2c1C(=O)Nc1cc(=O)n(C)c(=O)n1C | 0.6 | 11.8 | 0.0 | 102.0 | 1.7 | 105.0 | · | · | ·
O=C(c1ccco1)N1CCN(C(=O)N2c3ccccc3Sc3ccccc32)CC1 | -0.8 | 52.4 | -8.0 | 78.0*[inhibitor] | -3.5 | 90.0 | 97.0 | -4.0 | 96.0
CCCCCC1=CCC/C1=N\NC(=O)c1ccc2c(c1)OCO2 | 0.8 | -6.2 | 0.0 | 103.0 | 7.3 | 95.0 | · | · | ·
CCOC(=O)c1ccc(NC(=S)NN2CCN(C)CC2)cc1 | 0.3 | -1.1 | -6.0 | 41.0*[inhibitor] | 0.9 | 58.0 | 98.0 | -3.0 | 99.0
Cn1cccc1CC(=O)NNC(=O)Nc1ccc(Cl)cc1 | 0.3 | -2.1 | 1.0 | 100.0 | 25.2 | 101.0 | · | · | ·
CNS(=O)(=O)c1cccc(C(=O)OCC(=O)/C=C2/N(C)c3ccccc3C2(C)C)c1 | 0.5 | 17.0 | 1.0 | 131.0* | 8.8 | 108.0 | 106.0 | -2.0 | 100.0
CC(C)(C)C(=O)NNC(=O)C1CC1(c1ccccc1)c1ccccc1 (stereo not drawn) | · | · | 2.0 | 101.0 | · | 100.0 | · | · | ·
CCOc1ccc(/C=C/C(=O)Nc2ccc(C(N)=O)cc2)cc1OC | -0.1 | -12.2 | -1.0 | 110.0 | -3.7 | 103.0 | · | · | ·
CCCCN(C(=S)NC(=O)c1cc(OC)c(OC)c(OC)c1)c1c(N)n(Cc2ccccc2)c(=O)[nH]c1=O | 0.5 | -11.8 | -5.0 | 87.0 | -4.2 | 73.0 | · | · | ·
